In the library only some 1.2% were active in any assay of this set; here they are far more common.
FXIa inh: factor XIa (human) inhibition | inhibition, % at 5 µM | purified FXIa, Boc-Glu-Ala-Arg-AMC fluorogenic substrate | AID 798 | hit rate 0.14% among 220,000;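 active means inhibition of at least 40%; inactive means inhibition below 40%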;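 further: fluorescence of freed AMC excited at 355 nm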
PERK inhibitor: blocks human PERK kinase; hit rate 0.17% among 220,000; inhibition, % at 5.6 µM; CHO PERK-DD fusion, SEAP luminescence translation reporter; AID 1416;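 active means inhibition above the mean inhibition of all tested compounds plus 3 SD, set separately per screening campaign, cut at about 2.9% in these data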;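 further: PERK kinase domain activated by AP20187 dimerizer at 100 nM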
hK5 inh: inhibitors of human kallikrein 5. recombinant hK5, fluorogenic AMC substrate cleavage. inhibition, % at 5 µM. hit rate 0.59% among 210,000;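 active means inhibition of 40% or more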
Furin inhibitor: inhibitors of human furin; P09958; purified furin, fluorogenic substrate cleavage; inhibition, % at 20 µM or 30 µM; hit rate 0.061% among 220,000; AID 463115; in the data active means inhibition above about 25%
Thrombin inh: thrombin (human) inhibition | P00734 | alpha-thrombin, Boc-VPR-AMC fluorogenic substrate cleavage | inhibition, % at 5 µM | hit rate 0.26% among 220,000 | AID 1046;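 active means inhibition at or above 40%; inactive means inhibition below 40%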
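Assay system: human alpha-thrombin enzyme. Reagent: Boc-VPR-AMC substrate, 15 µM final. Compound dosing: one concentration per compound, 5 µM, with 0.2% DMSO. Incubation: room-temperature reaction. Technique: AMC fluorescence, 355/460 nm. Measure: % inhibition relative to enzyme controls and enzyme-free blanks.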
FXIIa inh: inhibitors of human coagulation factor XIIa | P00748 | purified FXIIa, Boc-QGR-AMC fluorogenic substrate, 2 h | inhibition, % at 5 µM | hit rate 0.3% among 220,000; in the data active means inhibition above about 40%
Target sequence (P00748 20-372 limits assumed): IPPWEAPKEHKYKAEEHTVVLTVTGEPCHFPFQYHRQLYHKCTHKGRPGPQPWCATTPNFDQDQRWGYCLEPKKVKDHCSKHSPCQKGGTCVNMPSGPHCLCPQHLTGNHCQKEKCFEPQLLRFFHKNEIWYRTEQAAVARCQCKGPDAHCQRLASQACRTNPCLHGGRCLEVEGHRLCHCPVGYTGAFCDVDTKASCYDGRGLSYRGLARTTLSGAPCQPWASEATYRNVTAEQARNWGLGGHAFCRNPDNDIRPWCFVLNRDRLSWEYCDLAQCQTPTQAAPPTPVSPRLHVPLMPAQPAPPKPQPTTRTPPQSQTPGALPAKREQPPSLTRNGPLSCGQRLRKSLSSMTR
Target sequence (P00748 373-615 limits assumed): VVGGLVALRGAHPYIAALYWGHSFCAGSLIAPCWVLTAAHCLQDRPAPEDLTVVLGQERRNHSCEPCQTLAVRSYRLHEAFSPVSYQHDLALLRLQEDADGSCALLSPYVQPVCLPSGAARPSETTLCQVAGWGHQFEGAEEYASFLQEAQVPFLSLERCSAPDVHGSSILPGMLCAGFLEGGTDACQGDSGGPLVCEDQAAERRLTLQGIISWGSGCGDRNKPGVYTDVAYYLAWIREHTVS
Numbers stand for hits.

Screening Cc1cccc(NC(=O)CSc2nc(NS(=O)(=O)c3ccccc3)cc(=O)[nH]2)c1 returned FXIa inh inactive, PERK inhibitor inactive, hK5 inh inactive, Furin inhibitor inactive, Thrombin inh inactive and FXIIa inh inactive.
O=C(CN(Cc1ccccc1)S(=O)(=O)c1ccc(F)cc1)NCCC1=CCCCC1 was read as FXIa inh inactive, PERK inhibitor inactive, hK5 inh inactive, Furin inhibitor inactive, Thrombin inh inactive and FXIIa inh inactive.
For COc1cc(C(=O)NC(=S)N(C)Cc2ccccc2)cc(OC)c1OC the results were FXIa inh 101.5, PERK inhibitor inactive, hK5 inh inactive, Furin inhibitor inactive, Thrombin inh inactive and FXIIa inh inactive.
For Cc1occc1C(=O)Nc1cccc(C(=O)O)c1 the results were FXIa inh inactive, PERK inhibitor inactive, hK5 inh inactive, Furin inhibitor inactive, Thrombin inh inactive and FXIIa inh inactive.
For CCn1c(C(C)NC(C)=O)nc2ccccc21 (stereo not given) the results were FXIa inh inactive, PERK inhibitor inactive, hK5 inh 57, Furin inhibitor inactive, Thrombin inh inactive and FXIIa inh inactive.
`CCC(c1nnnn1Cc1cccs1)N1CCN(C2CCCC2)CC1` (stereo not given) gave FXIa inh inactive, PERK inhibitor inactive, hK5 inh 47.3, Furin inhibitor inactive, Thrombin inh inactive and FXIIa inh inactive.
Cc1ccc(CN2CC34C=CC(O3)C(C(=O)NCc3ccco3)C4C2=O)cc1 (stereo not given) was read as FXIa inh inactive, PERK inhibitor inactive, hK5 inh 156.0, Furin inhibitor inactive, Thrombin inh inactive and FXIIa inh inactive.
`COc1ccc(NC(=O)Nc2ccccc2SC)c(OC)c1` gave FXIa inh inactive, PERK inhibitor inactive, hK5 inh inactive, Furin inhibitor inactive, Thrombin inh inactive and FXIIa inh inactive.
Screening O=C1CC(SCc2nc3ccccc3[nH]2)C(=O)N1c1ccc(F)cc1 (stereo not given) returned FXIa inh inactive, PERK inhibitor inactive, hK5 inh 54, Furin inhibitor inactive, Thrombin inh inactive and FXIIa inh inactive.
For CCc1cccc2c(C#N)cn(CC(=O)NCc3ccco3)c12 the results were FXIa inh inactive, PERK inhibitor inactive, hK5 inh inactive, Furin inhibitor inactive, Thrombin inh inactive and FXIIa inh inactive.
For COc1ccc(CCNC(=O)c2ccc(N3CCCC3=O)cc2)cc1OC the results were FXIa inh inactive, PERK inhibitor inactive, hK5 inh inactive, Furin inhibitor 26.3, Thrombin inh inactive and FXIIa inh inactive.
For O=C(CCN1CCC(c2cccs2)=N1)c1cccs1 the results were FXIa inh inactive, PERK inhibitor inactive, hK5 inh inactive, Furin inhibitor inactive, Thrombin inh inactive and FXIIa inh inactive.
For Cc1nn(C)c(C)c1S(=O)(=O)N1CCC(C(=O)NCCC2=CCCCC2)CC1 the results were FXIa inh inactive, PERK inhibitor inactive, hK5 inh 65.4, Furin inhibitor inactive, Thrombin inh 41.8 and FXIIa inh 40.6.
For Cc1ccc(S(=O)(=O)Nc2ccc3c(c2)CCC3)cc1 the results were FXIa inh inactive, PERK inhibitor inactive, hK5 inh inactive, Furin inhibitor inactive, Thrombin inh inactive and FXIIa inh inactive.
Screening O=C1NN(c2ccccc2)C(=O)/C1=C\c1cccc(OC(=O)c2cccs2)c1 returned FXIa inh 49, PERK inhibitor inactive, hK5 inh inactive, Furin inhibitor inactive, Thrombin inh inactive and FXIIa inh inactive.
COc1cc(C(=O)NCc2nnc(SCC(=O)N3CCCc4ccccc43)o2)cc(OC)c1OC was read as FXIa inh inactive, PERK inhibitor inactive, hK5 inh inactive, Furin inhibitor inactive, Thrombin inh inactive and FXIIa inh inactive.
`Cc1nnc(NC(=O)c2ccccc2F)s1` gave FXIa inh inactive, PERK inhibitor inactive, hK5 inh inactive, Furin inhibitor inactive, Thrombin inh inactive and FXIIa inh inactive.
For COc1ccc(S(=O)(=O)NCCC(=O)NCc2ccc(F)cc2)cc1 the results were FXIa inh inactive, PERK inhibitor inactive, hK5 inh inactive, Furin inhibitor 29, Thrombin inh inactive and FXIIa inh inactive.
`Cc1ccc(S(=O)(=O)Nc2ccc3c(c2)c2c(n3S(=O)(=O)c3ccc(C)cc3)CCCC2=O)cc1` gave FXIa inh inactive, PERK inhibitor inactive, hK5 inh 68, Furin inhibitor inactive, Thrombin inh inactive and FXIIa inh inactive.
`O=C(Nc1cccc(F)c1)C1CC(=O)N(c2ccc(Br)cc2)C1` (stereo not given) gave FXIa inh inactive, PERK inhibitor inactive, hK5 inh 79, Furin inhibitor inactive, Thrombin inh inactive and FXIIa inh inactive.
CC(C)N(C(=S)NC1CCCCC1)c1ccccc1 was read as FXIa inh inactive, PERK inhibitor inactive, hK5 inh inactive, Furin inhibitor inactive, Thrombin inh inactive and FXIIa inh inactive.
Screening CC(C)C1Cc2nc(Cl)c(C#N)cc2CO1 (stereo not given) returned FXIa inh inactive, PERK inhibitor inactive, hK5 inh inactive, Furin inhibitor inactive, Thrombin inh inactive and FXIIa inh inactive.
`O=C(O)c1ccc(-c2ccc(/C=N/Nc3ccc([N+](=O)[O-])cc3)o2)cc1` gave FXIa inh inactive, PERK inhibitor inactive, hK5 inh inactive, Furin inhibitor inactive, Thrombin inh inactive and FXIIa inh inactive.
COc1ccc(C2c3c(-c4ccccc4O)n[nH]c3C(=O)N2Cc2ccco2)cc1OC (stereo not given) was read as FXIa inh inactive, PERK inhibitor inactive, hK5 inh inactive, Furin inhibitor inactive, Thrombin inh inactive and FXIIa inh inactive.
`Cc1ccc(/C=N/Nc2cc(C)nc(NCc3ccccc3)n2)cc1` gave FXIa inh inactive, PERK inhibitor inactive, hK5 inh inactive, Furin inhibitor inactive, Thrombin inh inactive and FXIIa inh inactive.
N#CCCN(Cc1cccs1)C(=O)Nc1ccc(F)cc1 was read as FXIa inh inactive, PERK inhibitor inactive, hK5 inh inactive, Furin inhibitor inactive, Thrombin inh inactive and FXIIa inh inactive.
Screening CCc1nnc(NC(=O)CSc2nc3ccccc3o2)s1 returned FXIa inh inactive, PERK inhibitor inactive, hK5 inh 41.8, Furin inhibitor inactive, Thrombin inh inactive and FXIIa inh inactive.
Screening CCN(c1ccccc1)S(=O)(=O)c1ccc(C(=O)Nc2nnc(COC)o2)cc1 returned FXIa inh inactive, PERK inhibitor inactive, hK5 inh inactive, Furin inhibitor inactive, Thrombin inh inactive and FXIIa inh 55.1.
Screening COC(=O)CSc1nc2[nH]ncc2c(=O)[nH]1 returned FXIa inh inactive, PERK inhibitor inactive, hK5 inh inactive, Furin inhibitor inactive, Thrombin inh inactive and FXIIa inh inactive.
For CCOc1ccc(C2CC(=O)N(Nc3ccc([N+](=O)[O-])cc3[N+](=O)[O-])C2=O)cc1 (stereo not given) the results were FXIa inh inactive, PERK inhibitor inactive, hK5 inh inactive, Furin inhibitor inactive, Thrombin inh 45 and FXIIa inh inactive.
